Results on ten compounds are retold here after ChEMBL document CHEMBL1152799, “Mixed kappa/mu opioid receptor agonists: the 6 beta-naltrexamines” (J Med Chem, 2009).

Structures are written as SMILES. Calls of active or inactive are those of the source. No cut-off for these calls is given here.

Assay [1] concerns the target T1, Mu-type opioid receptor (Rattus norvegicus, UniProt P33535). Briefly: Displacement of [3H]diprenorphine from rat mu opioid receptor expressed in rat C6 cell membrane by liquid scintillation and luminescence counter. (In general: Loss of bound radioactivity is the signal in a displacement assay; it reports binding, not function.)
Assay [2] concerns the target T2, Kappa-type opioid receptor (Homo sapiens, UniProt P41145). Briefly: Displacement of [3H]diprenorphine from human kappa opioid receptor expressed in CHO cell membrane by liquid scintillation and luminescence counter.
In assay [3] the target is Mu-type opioid receptor (Rattus norvegicus) (UniProt P33535). Nature of the assay: Agonist activity at rat mu opioid receptor expressed in rat C6 cell membrane assessed as stimulation of [35S]GTPgammaS binding relative to DAMGO. Format: functional, cell membranes. The procedure, abridged: (§1)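 Membranes from CHOκ (human KOR, grown in DMEM-F12) or C6μ (rat MOR, DMEM) cells, 20 μg, incubated 60 min at 25 °C in 20 mM Tris-HCl pH 7.4, 5 mM MgCl2, 100 mM NaCl, 2.2 mM fresh DTT, 30 μM GDP, 0.1 nM [35S]GTPγS with compound; filtered on GF/C, scintillation counting; efficacy versus U69593 (KOR) or DAMGO (MOR); mean ± SEM of three experiments.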
Sequence of Mu-type opioid receptor (Rattus norvegicus) (P33535 whole entry): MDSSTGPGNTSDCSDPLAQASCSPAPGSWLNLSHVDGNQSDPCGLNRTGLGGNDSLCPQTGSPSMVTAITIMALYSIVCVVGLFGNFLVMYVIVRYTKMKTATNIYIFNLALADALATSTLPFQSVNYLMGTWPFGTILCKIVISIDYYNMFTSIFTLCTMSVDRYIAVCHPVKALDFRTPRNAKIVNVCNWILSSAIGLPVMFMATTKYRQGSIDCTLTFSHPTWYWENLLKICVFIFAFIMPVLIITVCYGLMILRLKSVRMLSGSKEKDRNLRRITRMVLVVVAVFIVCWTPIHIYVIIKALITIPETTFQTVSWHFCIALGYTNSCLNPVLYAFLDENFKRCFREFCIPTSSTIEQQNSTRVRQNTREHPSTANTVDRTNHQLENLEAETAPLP

Assay [4] concerns the target T2, Kappa-type opioid receptor. Nature of the assay: Agonist activity at human kappa opioid receptor expressed in CHO cell membrane assessed as stimulation of [35S]GTPgammaS binding. Format: functional, cell membranes. The procedure, abridged: as §1
For assay [5], the target named is T2, Kappa-type opioid receptor. Briefly: Agonist activity at human kappa opioid receptor expressed in CHO cell membrane assessed as stimulation of [35S]GTPgammaS binding relative to U69593. Format: functional, cell membranes. The procedure, abridged: as §1
Background: GTPγS resists hydrolysis and so accumulates on activated G proteins.

In assay [6] the target is Mu-type opioid receptor (Rattus norvegicus) (UniProt P33535). Nature of the assay: Antagonist activity at rat mu opioid receptor expressed in rat C6 cell membrane assessed as DAMGO-stimulated of [35S]GTPgammaS binding. Format: functional, cell membranes. The procedure, abridged: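 C6 glioma membranes with stably expressed rat MOR; antagonism of DAMGO-stimulated [35S]GTPγS binding reported as Ke; incubation 60 min, 25 °C, in Tris-HCl pH 7.4 with MgCl2, NaCl, DTT, 30 μM GDP, 0.1 nM [35S]GTPγS; filtration and scintillation read-out.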

The target of assay [7] is T1, Mu-type opioid receptor. Nature of the assay: Agonist activity at rat mu opioid receptor expressed in rat C6 cell membrane assessed as stimulation of [35S]GTPgammaS binding. Format: functional, cell membranes. Put shortly: as §1

T1 sequence (P33535 whole entry): as above
T2 sequence (P41145 whole entry): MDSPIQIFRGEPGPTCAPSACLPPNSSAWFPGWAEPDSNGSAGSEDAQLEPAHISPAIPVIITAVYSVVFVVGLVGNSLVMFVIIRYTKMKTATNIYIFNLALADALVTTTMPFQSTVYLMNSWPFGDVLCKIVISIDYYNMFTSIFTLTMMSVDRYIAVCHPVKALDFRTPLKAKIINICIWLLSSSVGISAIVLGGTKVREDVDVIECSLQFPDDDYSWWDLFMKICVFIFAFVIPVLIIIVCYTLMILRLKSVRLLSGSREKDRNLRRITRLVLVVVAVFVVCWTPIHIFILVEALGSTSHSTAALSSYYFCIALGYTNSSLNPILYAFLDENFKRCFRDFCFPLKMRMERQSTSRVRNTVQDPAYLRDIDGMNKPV

As to `O=C(/C=C/c1ccccc1)N[C@@H]1CC[C@@]2(OC(=O)c3ccccc3)[C@H]3Cc4ccc(O)c5c4[C@@]2(CCN3CC2CC2)[C@H]1O5`, the Ki (commonly a measure of affinity in units of concentration, obtained from inhibition or displacement) at Mu-type opioid receptor [1] turned out to be 0.42 nM; in assay [2], 1.1 nM. Besides, the outcome in assay [3] was inactive. Moreover, the EC50 – broadly, the concentration giving half of the maximal effect – in assay [4] is 9.8 nM. Besides, the Activity in assay [5] stood at 26%. Moreover, the Ke in assay [6] worked out at 0.41 nM.
Regarding `O=C(/C=C/c1ccccc1)N[C@@H]1CC[C@@]2(OCc3ccccc3)[C@H]3Cc4ccc(O)c5c4[C@@]2(CCN3CC2CC2)[C@H]1O5`, the Ki at Mu-type opioid receptor [1] was 0.16 nM; in assay [2], 0.86 nM. Further, the half-maximal effective concentration (EC50) at Mu-type opioid receptor [7] was 2 nM; in assay [4], 0.78 nM. The values for the Activity in assay [3] and in assay [5] were 19% and 97%, respectively.
As to `O=C(/C=C/c1ccccc1Cl)N[C@@H]1CC[C@@]2(O)[C@H]3Cc4ccc(O)c5c4[C@@]2(CCN3CC2CC2)[C@H]1O5`, the Ki was found to be 0.079 nM at Mu-type opioid receptor [1] and 0.27 nM in assay [2]. In addition, the EC50 at Mu-type opioid receptor [7] stood at 12 nM; in assay [4], 0.4 nM. For the same compound, the Activity in assay [3] amounted to 17%; in assay [5] it was 97%.
On to `COc1ccccc1/C=C/C(=O)N[C@@H]1CC[C@@]2(O)[C@H]3Cc4ccc(O)c5c4[C@@]2(CCN3CC2CC2)[C@H]1O5`, for which the Activity was found to be 21% in assay [3] and 105% in assay [5].
As for `C=CCO[C@@]12CC[C@@H](NC(=O)/C=C/c3ccccc3)[C@@H]3Oc4c(O)ccc5c4[C@@]31CCN(CC1CC1)[C@@H]2C5`, the Ki at Mu-type opioid receptor [1] amounted to 0.25 nM; in assay [2], 0.12 nM. Also, the EC50 came out at 0.6 nM on Mu-type opioid receptor [7] and 0.079 nM in assay [4]. Moreover, the Activity came to 39% in assay [3] and 120% in assay [5].
As to `O=C(/C=C/c1ccccc1)N[C@@H]1CC[C@@]2(OC(=O)Cc3ccccc3)[C@H]3Cc4ccc(O)c5c4[C@@]2(CCN3CC2CC2)[C@H]1O5`, the Ki on Mu-type opioid receptor [1] turned out to be 0.28 nM; in assay [2] it was 0.26 nM. Moreover, the EC50 at Mu-type opioid receptor [7] came out at 1.3 nM; in assay [4], 0.49 nM. Besides, the Activity was determined as 41% in assay [3] and 76% in assay [5].
`CC(=O)O[C@@]12CC[C@@H](NC(=O)/C=C/c3ccccc3)[C@@H]3Oc4c(O)ccc5c4[C@@]31CCN(CC1CC1)[C@@H]2C5`: the inhibitory constant (Ki) is 0.21 nM at Mu-type opioid receptor [1] and 0.59 nM in assay [2]. Besides, the results for the EC50 (on Mu-type opioid receptor [7]; in assay [4]) were 1 nM and 2.4 nM, respectively. The Activity stood at 19% in assay [3] and 97% in assay [5].
`O=C(/C=C/c1ccccc1)N[C@@H]1CC[C@@]2(O)[C@H]3Cc4ccc(O)c5c4[C@@]2(CCN3CC2CC2)[C@H]1O5`: the values for the Ki (on Mu-type opioid receptor [1]; in assay [2]) were 0.17 nM and 0.043 nM, respectively. Also, the half-maximal effective concentration (EC50) was determined as 1.8 nM at Mu-type opioid receptor [7] and 0.12 nM in assay [4]. The values for the Activity in assay [3] and in assay [5] were 21% and 100%, respectively.
Regarding `O=C(/C=C/c1ccccc1[N+](=O)[O-])N[C@@H]1CC[C@@]2(O)[C@H]3Cc4ccc(O)c5c4[C@@]2(CCN3CC2CC2)[C@H]1O5`, the inhibition constant Ki is 0.35 nM on Mu-type opioid receptor [1] and 0.3 nM in assay [2]. Further, the results for the EC50 (on Mu-type opioid receptor [7]; in assay [4]) were 0.69 nM and 1.9 nM, respectively. In addition, the Activity came to 6.7% in assay [3] and 81% in assay [5].
As for `O=C(/C=C/c1cccc([N+](=O)[O-])c1)N[C@@H]1CC[C@@]2(O)[C@H]3Cc4ccc(O)c5c4[C@@]2(CCN3CC2CC2)[C@H]1O5`, the Ki at Mu-type opioid receptor [1] was 0.11 nM; in assay [2] it was 0.36 nM. For the same compound, the values for the concentration for a half-maximal effect (EC50) (on Mu-type opioid receptor [7]; in assay [4]) were 0.18 nM and 0.12 nM, respectively. The Activity in assay [3] is 20%; in assay [5], 100%.
